Test results: ChEMBL document CHEMBL1140128 (J Med Chem, 2008)
Each block holds one compound with its values, some of them ahead of it. Activity calls are given as the source filed them. The rule behind the calls is not given here.

Key:
Mus musculus [1] = species on record: Mus musculus; experiment: Selectivity for mouse MC4R over mouse MC3R by CRE/beta-galactosidase reporter gene assay
[2] = molecular target: Melanocortin receptor 3 (Mus musculus) (UniProt P33033); experiment: Agonist activity at mouse MC3R expressed in HEK293 cells by CRE/beta-galactosidase reporter gene assay relative to Ac-His-DPhe7-Arg-Trp-NH2 peptide; format: functional, cell-based
Sequence of Melanocortin receptor 3 (Mus musculus) (P33033 whole entry): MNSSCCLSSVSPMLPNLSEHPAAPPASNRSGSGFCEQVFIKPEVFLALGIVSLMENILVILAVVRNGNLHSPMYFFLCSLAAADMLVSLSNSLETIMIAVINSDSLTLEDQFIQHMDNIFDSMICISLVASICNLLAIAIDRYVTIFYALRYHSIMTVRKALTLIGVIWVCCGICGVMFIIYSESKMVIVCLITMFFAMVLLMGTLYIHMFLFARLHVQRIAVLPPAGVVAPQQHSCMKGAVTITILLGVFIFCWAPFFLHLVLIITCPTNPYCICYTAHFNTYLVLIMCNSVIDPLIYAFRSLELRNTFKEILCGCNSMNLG
Outline: (§1)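 HEK293 cells stably expressing the mouse receptor (G418 selection) were transfected with CRE/β-galactosidase reporter. After 48 h they were stimulated for 6 h with peptide (10^-4–10^-12 M) in DMEM with 0.1 mg/mL BSA and 0.1 mM IBMX. Lysates were read with ONPG substrate at OD405 and normalized to protein (OD595) and to a 10^-4 M forskolin control.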

Melanocortin receptor 3 [3] = molecular target: T1, Melanocortin receptor 3 (Mus musculus, UniProt P33033); experiment: Antagonist activity at mouse MC3R expressed in HEK293 cells assessed as effect on MT2 peptide-induced response by CRE/beta-galactosidase reporter gene assay; format: functional, cell-based; conditions: for Kb: read-out: pA2 (converted)
T1 sequence (P33033 whole entry): as above
Outline: (§2)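 Mouse MC3R HEK293 stable line carrying transfected CRE/β-galactosidase reporter, 6 h stimulation in IBMX-containing medium. Peptides tested for dose-dependent competitive displacement of MTII agonist at up to 10 μM (footnote: up to 100 μM).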

[4] = molecular target: Melanocortin receptor 4 (Mus musculus) (UniProt P56450); experiment: Agonist activity at mouse MC4R expressed in HEK293 cells by CRE/beta-galactosidase reporter gene assay relative to Ac-His-DPhe7-Arg-Trp-NH2 peptide; format: functional, cell-based; outline: as §1
Sequence of Melanocortin receptor 4 (Mus musculus) (P56450 whole entry): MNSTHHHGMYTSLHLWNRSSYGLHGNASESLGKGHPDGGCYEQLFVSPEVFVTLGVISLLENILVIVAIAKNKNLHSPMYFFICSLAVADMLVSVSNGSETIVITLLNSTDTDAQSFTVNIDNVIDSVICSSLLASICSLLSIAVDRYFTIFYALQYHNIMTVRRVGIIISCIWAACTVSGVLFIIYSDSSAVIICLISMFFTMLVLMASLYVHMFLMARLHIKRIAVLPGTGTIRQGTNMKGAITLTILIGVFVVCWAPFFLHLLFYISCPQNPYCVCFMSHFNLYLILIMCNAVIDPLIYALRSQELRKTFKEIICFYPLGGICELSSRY

[5] = molecular target: Melanocortin receptor 5 (Mus musculus) (UniProt P41149); experiment: Agonist activity at mouse MC5R expressed in HEK293 cells by CRE/beta-galactosidase reporter gene assay relative to Ac-His-DPhe7-Arg-Trp-NH2 peptide; format: functional, cell-based; outline: as §1
Sequence of Melanocortin receptor 5 (Mus musculus) (P41149 whole entry): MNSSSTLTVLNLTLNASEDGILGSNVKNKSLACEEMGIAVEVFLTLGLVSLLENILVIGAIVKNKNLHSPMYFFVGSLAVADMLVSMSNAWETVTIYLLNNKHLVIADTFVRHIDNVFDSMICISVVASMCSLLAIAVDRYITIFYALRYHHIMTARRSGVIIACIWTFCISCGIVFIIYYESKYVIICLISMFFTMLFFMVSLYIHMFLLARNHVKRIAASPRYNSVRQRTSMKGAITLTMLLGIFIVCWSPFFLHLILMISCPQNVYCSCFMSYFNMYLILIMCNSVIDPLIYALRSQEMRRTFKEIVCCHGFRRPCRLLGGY

[6] = molecular target: Melanocyte-stimulating hormone receptor (Mus musculus) (UniProt Q01727); experiment: Agonist activity at mouse MC1R expressed in HEK293 cells by CRE/beta-galactosidase reporter gene assay relative to Ac-His-DPhe7-Arg-Trp-NH2 peptide; format: functional, cell-based; outline: as §1
Sequence of Melanocyte-stimulating hormone receptor (Mus musculus) (Q01727 whole entry, looked up): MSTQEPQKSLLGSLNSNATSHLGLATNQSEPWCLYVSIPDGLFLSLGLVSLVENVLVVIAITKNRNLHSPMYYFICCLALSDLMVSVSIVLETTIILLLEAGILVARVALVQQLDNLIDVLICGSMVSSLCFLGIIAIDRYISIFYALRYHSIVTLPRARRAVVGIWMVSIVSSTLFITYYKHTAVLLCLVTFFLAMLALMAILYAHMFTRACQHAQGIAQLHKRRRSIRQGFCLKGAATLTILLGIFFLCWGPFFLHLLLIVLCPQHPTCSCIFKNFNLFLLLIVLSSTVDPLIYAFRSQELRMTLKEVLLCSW

[7] = molecular target: Melanocyte-stimulating hormone receptor (Mus musculus, UniProt Q01727); experiment: Agonist activity at mouse MC1R expressed in HEK293 cells by CRE/beta-galactosidase reporter gene assay; format: functional, cell-based
Sequence of Melanocyte-stimulating hormone receptor (Q01727 whole entry): as the sequence (Q01727 whole entry, looked up) above
Outline: (§3)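 HEK293 cells stably expressing the mouse receptor (G418 selection) were transfected with CRE/β-galactosidase reporter. Lysates were read with ONPG substrate at OD405 and normalized to protein (OD595) and to a 10^-4 M forskolin control.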

Melanocortin receptor 4 [8] = molecular target: T2, Melanocortin receptor 4 (Mus musculus, UniProt P56450); experiment: Agonist activity at mouse MC4R expressed in HEK293 cells by CRE/beta-galactosidase reporter gene assay; format: functional, cell-based; outline: as §1
T2 sequence (P56450 whole entry): as the sequence (P56450 whole entry) above

Melanocortin receptor 5 = Melanocortin receptor 5 (Mus musculus, UniProt P41149); experiment: Agonist activity at mouse MC5R expressed in HEK293 cells by CRE/beta-galactosidase reporter gene assay; format: functional, cell-based; outline: as §1
Sequence of Melanocortin receptor 5 (P41149 whole entry): as the sequence (P41149 whole entry) above

Melanocortin receptor 4 [9] = molecular target: T2, Melanocortin receptor 4; experiment: Antagonist activity at mouse MC4R expressed in HEK293 cells assessed as effect on MT2 peptide-induced response by CRE/beta-galactosidase reporter gene assay; format: functional, cell-based; conditions: read-out: pA2 (converted)
Mus musculus [10] = species on record: Mus musculus; experiment: Selectivity for mouse MC4R over mouse MC1R by CRE/beta-galactosidase reporter gene assay
Melanocortin receptor 3 [11] = molecular target: T1, Melanocortin receptor 3; experiment: Agonist activity at mouse MC3R expressed in HEK293 cells by CRE/beta-galactosidase reporter gene assay; format: functional, cell-based; outline: as §3
[12] = molecular target: Melanocortin receptor 3 (Mus musculus) (UniProt P33033); experiment: Antagonist activity at mouse MC3R expressed in HEK293 cells assessed as effect on MT2 peptide-induced response up to 100 uM by CRE/beta-galactosidase reporter gene assay; format: functional, cell-based; outline: as §2
[13] = molecular target: Melanocortin receptor 3 (Mus musculus) (UniProt P33033); experiment: Agonist activity at mouse MC3R expressed in HEK293 cells up to 100 uM by CRE/beta-galactosidase reporter gene assay; format: functional, cell-based; outline: as §1

Ratio EC50 (Mus musculus [1]): 140
SMILES: CC(=O)N[C@@H](Cc1cnc[nH]1)C(=O)N[C@H](Cc1cccc(Cl)c1)C(=O)N[C@@H](CCCNC(=N)N)C(=O)N[C@@H](Cc1c[nH]c2ccccc12)C(N)=O

fold change (FC) [2]: 5
SMILES: CC(=O)N[C@@H](Cc1cnc[nH]1)C(=O)N[C@H](Cc1ccc([N+](=O)[O-])cc1)C(=O)N[C@@H](CCCNC(=N)N)C(=O)N[C@@H](Cc1c[nH]c2ccccc12)C(N)=O

Ki (Melanocortin receptor 3 [3]): 260 nM
Kb (Melanocortin receptor 3 [3]): 38 nM
SMILES: CC(=O)N[C@@H](Cc1cnc[nH]1)C(=O)N[C@H](Cc1ccc(Cl)c(Cl)c1)C(=O)N[C@@H](CCCN=C(N)N)C(=O)N[C@@H](Cc1c[nH]c2ccccc12)C(N)=O

Ki (Melanocortin receptor 3 [3]): 6170 nM
Kb (Melanocortin receptor 3 [3]): 162 nM
SMILES: CC(=O)N[C@@H](Cc1cnc[nH]1)C(=O)N[C@H](Cc1ccc(C(F)(F)F)cc1)C(=O)N[C@@H](CCCNC(=N)N)C(=O)N[C@@H](Cc1c[nH]c2ccccc12)C(N)=O

fold change (FC) [4]: 1
fold change (FC) [5]: 1
fold change (FC) [2]: 1
fold change (FC) [6]: 1
SMILES: CC(=O)N[C@@H](Cc1cnc[nH]1)C(=O)N[C@H](Cc1ccccc1)C(=O)N[C@@H](CCCNC(=N)N)C(=O)N[C@@H](Cc1c[nH]c2ccccc12)C(N)=O

EC50 [7]: 180 nM
EC50 (Melanocortin receptor 4 [8]): 63.8 nM
EC50 (Melanocortin receptor 5): 51.1 nM
SMILES: CC(=O)N[C@@H](Cc1cnc[nH]1)C(=O)N[C@H](Cc1ccc(C(=O)c2ccccc2)cc1)C(=O)N[C@@H](CCCNC(=N)N)C(=O)N[C@@H](Cc1c[nH]c2ccccc12)C(N)=O

fold change (FC) [6]: 1
SMILES: CC(=O)N[C@@H](Cc1cnc[nH]1)C(=O)N[C@H](Cc1ccc(Cl)c(Cl)c1)C(=O)N[C@@H](CCCNC(=N)N)C(=O)N[C@@H](Cc1c[nH]c2ccccc12)C(N)=O

EC50 (Melanocortin receptor 4 [8]): 2.28 nM
Kb (Melanocortin receptor 4 [9]): 5.01 nM
EC50 (Melanocortin receptor 5): 3.26 nM
SMILES: CC(=O)N[C@@H](Cc1cnc[nH]1)C(=O)N[C@H](Cc1ccccc1)C(=O)N[C@@H](CCCN=C(N)N)C(=O)N[C@@H](Cc1c[nH]c2ccccc12)C(N)=O

EC50 [7]: 53.7 nM
SMILES: CC(=O)N[C@@H](Cc1cnc[nH]1)C(=O)N[C@H](Cc1ccc(F)cc1)C(=O)N[C@@H](CCCN=C(N)N)C(=O)N[C@@H](Cc1c[nH]c2ccccc12)C(N)=O

Ratio EC50 (Mus musculus [10]): 200
Ratio EC50 (Mus musculus [1]): 200
fold change (FC) [2]: -2
fold change (FC) [6]: -2
SMILES: CC(=O)N[C@@H](Cc1cnc[nH]1)C(=O)N[C@H](Cc1ccc(F)cc1)C(=O)N[C@@H](CCCNC(=N)N)C(=O)N[C@@H](Cc1c[nH]c2ccccc12)C(N)=O

Ki (Melanocortin receptor 3 [3]): 350 nM
Kb (Melanocortin receptor 3 [3]): 28.8 nM
SMILES: CC(=O)N[C@@H](Cc1cnc[nH]1)C(=O)N[C@H](Cc1ccc(Br)cc1)C(=O)N[C@@H](CCCNC(=N)N)C(=O)N[C@@H](Cc1c[nH]c2ccccc12)C(N)=O

fold change (FC) [4]: 2
fold change (FC) [5]: 2
SMILES: CC(=O)N[C@@H](Cc1cnc[nH]1)C(=O)N[C@H](Cc1ccc(C)cc1)C(=O)N[C@@H](CCCNC(=N)N)C(=O)N[C@@H](Cc1c[nH]c2ccccc12)C(N)=O

Ratio EC50 (Mus musculus [10]): 200
Ratio EC50 (Mus musculus [1]): 200
fold change (FC) [5]: -2
SMILES: CC(=O)N[C@@H](Cc1cnc[nH]1)C(=O)N[C@H](Cc1ccc(Cl)cc1)C(=O)N[C@@H](CCCNC(=N)N)C(=O)N[C@@H](Cc1c[nH]c2ccccc12)C(N)=O

EC50 (Melanocortin receptor 4 [8]): 2.84 nM
fold change (FC) [5]: 1
SMILES: CC(=O)N[C@@H](Cc1cnc[nH]1)C(=O)N[C@H](Cc1ccc(C#N)cc1)C(=O)N[C@@H](CCCNC(=N)N)C(=O)N[C@@H](Cc1c[nH]c2ccccc12)C(N)=O

Ki (Melanocortin receptor 3 [3]): 5010 nM
SMILES: CC(=O)N[C@H](Cc1cnc[nH]1)C(=O)NC(Cc1ccc2ccccc2c1)C(=O)N[C@@H](CCCNC(=N)N)C(=O)N[C@@H](Cc1c[nH]c2ccccc12)C(N)=O (stereo in doubt)

fold change (FC) [4]: 171
EC50 [7]: 2600 nM
EC50 (Melanocortin receptor 3 [11]): 12500 nM
EC50 (Melanocortin receptor 4 [8]): 390 nM
fold change (FC) [5]: 223
fold change (FC) [2]: 99
EC50 (Melanocortin receptor 5): 730 nM
fold change (FC) [6]: 23
SMILES: CC(=O)N[C@@H](Cc1cnc[nH]1)C(=O)N[C@H](Cc1ccc(O)cc1)C(=O)N[C@@H](CCCNC(=N)N)C(=O)N[C@@H](Cc1c[nH]c2ccccc12)C(N)=O

fold change (FC) [4]: 96
fold change (FC) [5]: 69
fold change (FC) [2]: 130
fold change (FC) [6]: 21
SMILES: CC(=O)N[C@@H](Cc1cnc[nH]1)C(=O)N[C@H](Cc1ccc(N)cc1)C(=O)N[C@@H](CCCNC(=N)N)C(=O)N[C@@H](Cc1c[nH]c2ccccc12)C(N)=O

EC50 (Melanocortin receptor 5): 226 nM
SMILES: CC(=O)N[C@@H](Cc1cnc[nH]1)C(=O)N[C@H](Cc1ccc(N)cc1)C(=O)N[C@@H](CCCN=C(N)N)C(=O)N[C@@H](Cc1c[nH]c2ccccc12)C(N)=O

Activity [12]: inactive
Activity [13]: inactive
SMILES: CC(=O)N[C@@H](Cc1cnc[nH]1)C(=O)N[C@H](Cc1ccc(C(C)(C)C)cc1)C(=O)N[C@@H](CCCNC(=N)N)C(=O)N[C@@H](Cc1c[nH]c2ccccc12)C(N)=O
